Laboratory results taken from ChEMBL document CHEMBL2321839, “Novel limonene and citral based 2,5-disubstituted-1,3,4-oxadiazoles: a natural product coupled approach to semicarbazones for antiepileptic activity” (Bioorg Med Chem Lett, 2013).
Calls of active or inactive are those of the source. No cut-off for these calls is given here.

What was measured:
Rattus norvegicus [1] = assay: Antiepileptic activity in Wistar rat assessed as protection against scSTY-induced seizures at 300 mg/kg, ip measured after 0.5 hrs; assay type: functional, organism-based; design: dose 300 mg/kg
Procedure, shortened: (§1)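 Male Wistar rats (100–150 g), compounds given ip at 30, 100 and 300 mg/kg. Seizures induced by subcutaneous strychnine (scSTY). Activity read 0.5 and 4.0 h after dosing. Reported as the minimal dose active in at least half of the animals; a dash means no activity at 300 mg/kg.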

Mus musculus [2] = assay: Neurotoxicity against Swiss albino mouse by rotarod test at 300 mg/kg, ip after 0.5 hrs; assay type: toxicity, organism-based; design: dose 300 mg/kg, route intraperitoneal; details: in vivo
Procedure, shortened: (§2)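 Acute neurotoxicity tested by rotorod in male Swiss albino mice (18–25 g) given 30, 100 or 300 mg/kg ip. Read at 0.5 and 4.0 h post-dose. Result is the minimal dose causing toxicity in half or more of the animals; a dash means none up to 300 mg/kg.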

Mus musculus [3] = assay: Antiepileptic activity in Swiss albino mouse assessed as protection against scPTZ-induced seizures at 300 mg/kg, ip measured after 0.5 hrs; assay type: functional, organism-based; design: dose 300 mg/kg
Procedure, shortened: (§3)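 Male Swiss albino mice (18–25 g), compounds given ip at 30, 100 and 300 mg/kg. Seizures induced by maximal electroshock (MES) or subcutaneous pentylenetetrazole (scPTZ). Protection scored at 0.5 and 4.0 h after dosing.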

Mus musculus [4] = assay: Antiepileptic activity in ip dosed Swiss albino mouse assessed as protection against maximal-electric shock-induced seizures after 4 hrs; assay type: functional; details: read-out: MED; procedure, shortened: as §3
Rattus norvegicus [5] = assay: Antiepileptic activity in Wistar rat assessed as GABA level in medulla oblangata per 100 mg at 100 mg/kg ip after 2 hrs (reference value: 31.86 +/- 4.65 ug); assay type: functional, Medulla oblongata; details: route intraperitoneal
Rattus norvegicus [6] = assay: Antiepileptic activity in ip dosed Wistar rat assessed as protection against scSTY-induced seizures after 4 hrs; assay type: functional; details: read-out: MED; procedure, shortened: as §1
Rattus norvegicus [7] = assay: Neurotoxicity in Wistar rat at 30 mg/kg, po measured at 0.5 hrs by rotarod test; assay type: toxicity, organism-based; design: dose 30 mg/kg, route oral; details: in vivo
Procedure, shortened: (§4)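 Neurotoxicity assessed in Wistar rats (100–150 g) after a 30 mg/kg oral dose, read at 0.25, 0.5, 1, 2 and 4 h.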

Rattus norvegicus [8] = assay: Antiepileptic activity in Wistar rat assessed as protection against maximal electric shock-induced seizures at 30 mg/kg, po measured at 1 hr; assay type: functional
Procedure, shortened: (§5)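 Single oral dose of 30 mg/kg in Wistar rats (100–150 g), tested by MES challenge at 0.25, 0.5, 1, 2 and 4 h.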

Mus musculus [9] = assay: Antiepileptic activity in ip dosed Swiss albino mouse assessed as protection against scPTZ-induced seizures after 4 hrs; assay type: functional; details: read-out: MED; procedure, shortened: as §3
Rattus norvegicus [10] = assay: Antiepileptic activity in Wistar rat assessed as protection against maximal electric shock-induced seizures at 30 mg/kg, po measured at 2 hrs; assay type: functional; procedure, shortened: as §5
Rattus norvegicus [11] = assay: Antiepileptic activity in Wistar rat assessed as protection against maximal electric shock-induced seizures at 30 mg/kg, po measured at 0.25 hrs; assay type: functional; procedure, shortened: as §5
Rattus norvegicus [12] = assay: Neurotoxicity in Wistar rat at 30 mg/kg, po measured at 4 hrs by rotarod test; assay type: toxicity, organism-based; design: dose 30 mg/kg, route oral; details: in vivo; procedure, shortened: as §4
Mus musculus [13] = assay: Antiepileptic activity in ip dosed Swiss albino mouse assessed as protection against maximal-electric shock-induced seizures after 0.5 hrs; assay type: functional; details: read-out: MED; procedure, shortened: as §3
Rattus norvegicus [14] = assay: Neurotoxicity in Wistar rat at 30 mg/kg, po measured at 2 hrs by rotarod test; assay type: toxicity, organism-based; design: dose 30 mg/kg, route oral; details: in vivo; procedure, shortened: as §4
Mus musculus [15] = assay: Neurotoxicity against Swiss albino mouse by rotarod test at 300 mg/kg, ip after 4 hrs; assay type: toxicity, organism-based; design: dose 300 mg/kg, route intraperitoneal; details: in vivo; procedure, shortened: as §2
Rattus norvegicus [16] = assay: Antiepileptic activity in Wistar rat assessed as protection against maximal electric shock-induced seizures at 30 mg/kg, po measured at 0.5 hrs; assay type: functional; procedure, shortened: as §5
Rattus norvegicus [17] = assay: Antiepileptic activity in Wistar rat assessed as GABA level in cerebellum per 100 mg at 100 mg/kg ip after 2 hrs (reference value: 23.48+/- 2.48 ug); assay type: functional; details: route intraperitoneal
Rattus norvegicus [18] = assay: Antiepileptic activity in Wistar rat assessed as GABA level in midbrain per 100 mg at 100 mg/kg ip after 2 hrs (reference value: 35.42 +/- 2.14 ug); assay type: functional; details: route intraperitoneal
Rattus norvegicus [19] = assay: Neurotoxicity in Wistar rat at 30 mg/kg, po measured at 0.25 hrs by rotarod test; assay type: toxicity, organism-based; design: dose 30 mg/kg, route oral; details: in vivo; procedure, shortened: as §4
Rattus norvegicus [20] = assay: Antiepileptic activity in Wistar rat assessed as protection against maximal electric shock-induced seizures at 30 mg/kg, po measured at 4 hrs; assay type: functional; procedure, shortened: as §5
Rattus norvegicus [21] = assay: Neurotoxicity in Wistar rat at 30 mg/kg, po measured at 1 hr by rotarod test; assay type: toxicity, organism-based; design: dose 30 mg/kg, route oral; details: in vivo; procedure, shortened: as §4
Mus musculus [22] = assay: Antiepileptic activity in ip dosed Swiss albino mouse assessed as protection against scPTZ-induced seizures after 0.5 hrs; assay type: functional; details: read-out: MED; procedure, shortened: as §3
Rattus norvegicus [23] = assay: Antiepileptic activity in Wistar rat assessed as GABA level in midbrain per 100 mg at 30 mg/kg ip after 2 hrs (reference value: 35.42 +/- 2.14 ug); assay type: functional; details: route intraperitoneal
Rattus norvegicus [24] = assay: Antiepileptic activity in Wistar rat assessed as GABA level in medulla oblangata per 100 mg at 30 mg/kg ip after 2 hrs (reference value: 31.86 +/- 4.65 ug); assay type: functional, Medulla oblongata; details: route intraperitoneal
Rattus norvegicus [25] = assay: Antiepileptic activity in Wistar rat assessed as GABA level in cerebellum per 100 mg at 30 mg/kg ip after 2 hrs (reference value: 23.48+/- 2.48 ug); assay type: functional; details: route intraperitoneal
Rattus norvegicus [26] = assay: Antiepileptic activity in ip dosed Wistar rat assessed as protection against scSTY-induced seizures after 0.5 hrs; assay type: functional; details: read-out: MED
Procedure, shortened: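 Subcutaneous strychnine seizure test in Wistar rats (male, 100–150 g), compounds given ip at 30, 100 and 300 mg/kg. Protection read 0.5 and 4.0 h after dosing.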

Rattus norvegicus [27] = assay: Antiepileptic activity in Wistar rat assessed as protection against scSTY-induced seizures at 300 mg/kg, ip measured after 4 hrs; assay type: functional, organism-based; design: dose 300 mg/kg; procedure, shortened: as §1
Mus musculus [28] = assay: Antiepileptic activity in Swiss albino mouse assessed as protection against maximal-electric shock-induced seizures at 300 mg/kg, ip measured after 4 hrs; assay type: functional, organism-based; design: dose 300 mg/kg; procedure, shortened: as §3
Mus musculus [29] = assay: Antiepileptic activity in Swiss albino mouse assessed as protection against maximal-electric shock-induced seizures at 300 mg/kg, ip measured after 0.5 hrs; assay type: functional, organism-based; design: dose 300 mg/kg; procedure, shortened: as §3
Mus musculus [30] = assay: Antiepileptic activity in Swiss albino mouse assessed as protection against scPTZ-induced seizures at 300 mg/kg, ip measured after 4 hrs; assay type: functional, organism-based; design: dose 300 mg/kg; procedure, shortened: as §3
Mus musculus [31] = assay: Neurotoxicity against ip dosed Swiss albino mouse after 0.5 hrs by rotarod test; assay type: toxicity, organism-based; details: in vivo; procedure, shortened: as §2
Mus musculus [32] = assay: Neurotoxicity against ip dosed Swiss albino mouse after 4 hrs by rotarod test; assay type: toxicity, organism-based; details: in vivo; procedure, shortened: as §2

SMILES	Activity (Rattus norvegicus [1])	Activity (Mus musculus [2])	Activity (Mus musculus [3])	minimal effective dose (Mus musculus [4])	Activity (Rattus norvegicus [5])	minimal effective dose (Rattus norvegicus [6])	Activity (Rattus norvegicus [7])	Activity (Rattus norvegicus [8])	minimal effective dose (Mus musculus [9])	Activity (Rattus norvegicus [10])	Activity (Rattus norvegicus [11])	Activity (Rattus norvegicus [12])	minimal effective dose (Mus musculus [13])	Activity (Rattus norvegicus [14])	Activity (Mus musculus [15])	Activity (Rattus norvegicus [16])	Activity (Rattus norvegicus [17])	Activity (Rattus norvegicus [18])	Activity (Rattus norvegicus [19])	Activity (Rattus norvegicus [20])	also measured
C=C(C)[C@@H]1CC=C(C)/C(=N/NC(=O)Nc2nnc(-c3ccc(O)cc3)o2)C1	inactive	Non-toxic	inactive	300 mg/kg	43.48 µg	300 mg/kg	Non-toxic	25%	300 mg/kg	0%	25%	Non-toxic	100 mg/kg	0%	Non-toxic	0%	30.64 µg	47.42 µg	Non-toxic	50%	Activity (Rattus norvegicus [21]): Non-toxic
C=C(C)[C@@H]1CC=C(C)/C(=N/NC(=O)Nc2nnc(-c3ccc(F)cc3)o2)C1	inactive	Non-toxic	inactive	300 mg/kg	42.4 µg	300 mg/kg	Non-toxic	0%	300 mg/kg	25%	25%	Non-toxic	100 mg/kg	Non-toxic	Non-toxic	25%	28.42 µg	43.56 µg	Non-toxic	inactive	Activity (Rattus norvegicus [21]): 0%
C=C(C)[C@@H]1CC=C(C)/C(=N/NC(=O)Nc2nnc(-c3ccc([N+](=O)[O-])cc3)o2)C1	inactive	Non-toxic		300 mg/kg	48.59 µg	300 mg/kg	Non-toxic	25%	300 mg/kg	50%	75%	Non-toxic	100 mg/kg	Non-toxic	Non-toxic	25%	28.64 µg	66.6 µg	Non-toxic	50%	minimal effective dose (Mus musculus [22]): 100 mg/kg; Activity (Rattus norvegicus [21]): Non-toxic
CC(C)=CC/C=C(/C)C/C=N/NC(=O)Nc1nnc(-c2ccc([N+](=O)[O-])cc2)o1	inactive	Non-toxic	inactive	300 mg/kg	36.72 µg	300 mg/kg	Non-toxic	25%	300 mg/kg	25%	50%	Non-toxic	100 mg/kg	Non-toxic	Non-toxic	0%	32.04 µg	62.56 µg	Non-toxic	50%	Activity (Rattus norvegicus [21]): Non-toxic
CN1C(=O)CC(=O)N(c2ccccc2)c2cc(Cl)ccc21 [CLOBAZAM]																					Activity (Rattus norvegicus [23]): 69.51 µg; Activity (Rattus norvegicus [24]): 47.53 µg; Activity (Rattus norvegicus [25]): 35.44 µg
CCC1(C)CC(=O)NC1=O (stereo not drawn) [ETHOSUXIMIDE]		Non-toxic							300 mg/kg						Non-toxic						minimal effective dose (Mus musculus [22]): 100 mg/kg; minimal effective dose (Rattus norvegicus [26]): 300 mg/kg; Activity (Rattus norvegicus [27]): inactive; Activity (Mus musculus [28]): inactive; Activity (Mus musculus [29]): inactive
CCCC(CCC)C(=O)[O-].[Na+] [VALPROATE SODIUM]		Non-toxic											300 mg/kg		Non-toxic						Activity (Mus musculus [30]): inactive; minimal effective dose (Mus musculus [22]): 300 mg/kg; minimal effective dose (Rattus norvegicus [26]): 300 mg/kg; Activity (Rattus norvegicus [27]): inactive; Activity (Mus musculus [28]): inactive
NC(=O)N1c2ccccc2C=Cc2ccccc21 [CARBAMAZEPINE]	inactive			100 mg/kg					300 mg/kg				30 mg/kg								MTC (Mus musculus [31]): 100 mg/kg; MTC (Mus musculus [32]): 300 mg/kg; minimal effective dose (Mus musculus [22]): 100 mg/kg; Activity (Rattus norvegicus [27]): inactive
CC(C)=CC/C=C(/C)C/C=N/NC(=O)Nc1nnc(-c2cccc(O)c2)o1	inactive		inactive												Non-toxic						MTC (Mus musculus [31]): 300 mg/kg; Activity (Mus musculus [30]): inactive; Activity (Rattus norvegicus [27]): inactive; Activity (Mus musculus [28]): inactive; Activity (Mus musculus [29]): inactive
CC(C)=CC/C=C(/C)C/C=N/NC(=O)Nc1nnc(-c2ccc(O)cc2)o1	inactive	Non-toxic	inactive	300 mg/kg	34.42 µg	300 mg/kg			300 mg/kg						Non-toxic		28.25 µg	52.82 µg			Activity (Mus musculus [29]): inactive
O=C1NC(=O)C(c2ccccc2)(c2ccccc2)N1 [PHENYTOIN]	inactive		inactive	30 mg/kg		100 mg/kg	Non-toxic	50%		75%	75%	Non-toxic	30 mg/kg	Non-toxic		50%			Non-toxic	0%	MTC (Mus musculus [31]): 100 mg/kg; MTC (Mus musculus [32]): 100 mg/kg; Activity (Mus musculus [30]): inactive; Activity (Rattus norvegicus [21]): Non-toxic
